Source: ChEMBL document CHEMBL4004891, “Antioxidant Properties of Novel Dimers Derived from Natural β-Elemene through Inhibiting H2O2-Induced Apoptosis” (ACS Med Chem Lett, 2017)
The source made the active and inactive calls. No cut-off for these calls is given here.

How the values were obtained:
HUVEC [1] = assay: Cytoprotective activity against H2O2-induced cell injury in HUVEC assessed as inhibition of apoptosis by measuring early apoptotic cells at 10 uM pretreated for 24 hrs followed by H2O2-stimulation after 2 hrs by Annexin-V-APC/7AAD staining based flow cytometry (reference value: 34.96%); format: functional, Homo sapiens; design: scale not given: the % may be the effect or the level left
HUVEC [2] = assay: Effect on total ERK1/2 protein level in HUVEC at 0.1 to 10 uM pretreated for 24 hrs followed by H2O2-stimulation for 2 hrs by western blot analysis; format: cell-based; details: human
HUVEC [3] = assay: Cytoprotective activity against H2O2-induced cell apoptosis in HUVEC pretreated for 24 hrs followed by H2O2-stimulation for 2 hrs by Annexin-V-APC/7AAD staining based flow cytometry; format: functional; details: Homo sapiens
HUVEC [4] = assay: Cytoprotective activity against H2O2-induced cell injury in HUVEC assessed as inhibition of apoptosis by measuring late apoptotic cells at 10 uM pretreated for 24 hrs followed by H2O2-stimulation after 2 hrs by Annexin-V-APC/7AAD staining based flow cytometry (reference value: 10.78%); format: functional, Homo sapiens; design: scale not given: the % may be the effect or the level left
HUVEC [5] = assay: Cytoprotective activity against H2O2-induced cell injury in HUVEC assessed as cell survival at 1 uM pretreated for 24 hrs followed by H2O2-stimulation after 2 hrs by MTT assay (reference value: 60.21%); format: functional; details: Homo sapiens, read-out: Survival
HUVEC [6] = assay: Cytoprotective activity against H2O2-induced cell injury in HUVEC assessed as cell survival at 0.1 uM pretreated for 24 hrs followed by H2O2-stimulation after 2 hrs by MTT assay (reference value: 60.21%); format: functional; details: Homo sapiens, read-out: Survival
HUVEC [7] = assay: Cytoprotective activity against H2O2-induced cell injury in HUVEC assessed as inhibition of apoptosis by measuring late apoptotic cells at 1 uM pretreated for 24 hrs followed by H2O2-stimulation after 2 hrs by Annexin-V-APC/7AAD staining based flow cytometry (reference value: 10.78%); format: functional, Homo sapiens; design: scale not given: the % may be the effect or the level left
HUVEC [8] = assay: Cytoprotective activity against H2O2-induced cell injury in HUVEC assessed as inhibition of apoptosis by measuring late apoptotic cells at 0.1 uM pretreated for 24 hrs followed by H2O2-stimulation after 2 hrs by Annexin-V-APC/7AAD staining based flow cytometry (reference value: 10.78%); format: functional, Homo sapiens; design: scale not given: the % may be the effect or the level left
[9] = target: c-Jun N-terminal kinase, JNK (Homo sapiens) (UniProt P45983+P53779+P45984); assay: Inhibition of H2O2-induced JNK phosphorylation in HUVEC pretreated for 24 hrs followed by H2O2-stimulation after 2 hrs by western blot analysis
HUVEC [10] = assay: Cytoprotective activity against H2O2-induced cell injury in HUVEC assessed as increase in cell survival pretreated for 24 hrs followed by H2O2-stimulation after 2 hrs by MTT assay; format: functional, cell-based; details: Homo sapiens
Procedure, shortened: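 MTT survival of H2O2-injured HUVECs after pretreatment at 10, 1, 0.1 and 0.01 μM; compared with H2O2-only model group; EC50 derived from concentration–response; means ± SD, n = 3.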

HUVEC [11] = assay: Cytotoxicity against HUVEC assessed as increase in cell viability at 0.1 to 50 uM after 24 hrs by MTT assay relative to control; format: cell-based; details: human
Procedure, shortened: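 Normal HUVECs incubated 24 h with 0.1−50 μM, no H2O2; viability by MTT assay; means ± SD, n = 3.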

HUVEC [12] = assay: Effect on total JNK protein level in HUVEC at 0.1 to 10 uM pretreated for 24 hrs followed by H2O2-stimulation for 2 hrs by western blot analysis; format: cell-based; details: human
HUVEC [13] = assay: Cytoprotective activity against H2O2-induced cell injury in HUVEC assessed as increase in nitric oxide level pretreated for 24 hrs followed by H2O2-stimulation after 2 hrs by DAF-FM-DA probe based fluorescent imaging analysis; format: functional; details: Homo sapiens
Procedure, shortened: (§1)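 Pretreatment 24 h at 0.1, 1 and 10 μM before 0.5 mM H2O2 for 2 h in HUVECs; LDH release, MDA content, SOD activity and NO secretion then measured.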

HUVEC [14] = assay: Cytoprotective activity against H2O2-induced cell injury in HUVEC assessed as cell survival at 0.01 uM pretreated for 24 hrs followed by H2O2-stimulation after 2 hrs by MTT assay (reference value: 60.21%); format: functional; details: Homo sapiens, read-out: Survival
HUVEC [15] = assay: Cytoprotective activity against H2O2-induced cell injury in HUVEC assessed as inhibition of apoptosis by measuring viable cells at 10 uM pretreated for 24 hrs followed by H2O2-stimulation after 2 hrs by Annexin-V-APC/7AAD staining based flow cytometry (reference value: 53.8%); format: functional, Homo sapiens
HUVEC [16] = assay: Cytoprotective activity against H2O2-induced cell injury in HUVEC assessed as decrease in level of reactive oxygen species pretreated for 24 hrs followed by H2O2-stimulation after 2 hrs by DCFH-DA staining based fluorescence assay; format: functional; details: Homo sapiens
Procedure, shortened: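 DCF fluorescence imaging in HUVECs with or without pretreatment, exposed to H2O2; intensity expressed as percentage of control group fluorescence; means ± SD, n = 3.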

HUVEC [17] = assay: Cytoprotective activity against H2O2-induced cell injury in HUVEC assessed as inhibition of apoptosis by measuring necrotic cells at 10 uM pretreated for 24 hrs followed by H2O2-stimulation after 2 hrs by Annexin-V-APC/7AAD staining based flow cytometry (reference value: 0.45%); format: functional, Homo sapiens; design: scale not given: the % may be the effect or the level left
HUVEC [18] = assay: Cytoprotective activity against H2O2-induced cell injury in HUVEC assessed as decrease in LDH release pretreated for 24 hrs followed by H2O2-stimulation after 2 hrs; format: functional, cell-based; details: Homo sapiens; procedure, shortened: as §1
[19] = target: Mitogen-activated protein kinase; ERK1/ERK2 (Homo sapiens) (UniProt P27361+P28482); assay: Inhibition of H2O2-induced ERK1/2 phosphorylation in HUVEC pretreated for 24 hrs followed by H2O2-stimulation after 2 hrs by western blot analysis; format: protein assay
HUVEC [20] = assay: Cytoprotective activity against H2O2-induced cell injury in HUVEC assessed as decrease in MDA level pretreated for 24 hrs followed by H2O2-stimulation after 2 hrs; format: functional, cell-based; details: Homo sapiens; procedure, shortened: as §1
HUVEC [21] = assay: Cytoprotective activity against H2O2-induced cell injury in HUVEC assessed as inhibition of apoptosis by measuring necrotic cells at 0.1 uM pretreated for 24 hrs followed by H2O2-stimulation after 2 hrs by Annexin-V-APC/7AAD staining based flow cytometry (reference value: 0.45%); format: functional, Homo sapiens; design: scale not given: the % may be the effect or the level left
HUVEC [22] = assay: Cytoprotective activity against H2O2-induced cell injury in HUVEC assessed as increase in SOD activity pretreated for 24 hrs followed by H2O2-stimulation after 2 hrs; format: functional, cell-based; details: Homo sapiens; procedure, shortened: as §1
HUVEC [23] = assay: Cytoprotective activity against H2O2-induced cell injury in HUVEC assessed as cell survival at 10 uM pretreated for 24 hrs followed by H2O2-stimulation after 2 hrs by MTT assay (reference value: 60.21%); format: functional; details: Homo sapiens, read-out: Survival
HUVEC [24] = assay: Cytoprotective activity against H2O2-induced cell injury in HUVEC assessed as increase in cell viability at 10 uM pretreated for 24 hrs followed by H2O2-stimulation after 2 hrs by MTT assay; format: functional, cell-based; details: Homo sapiens
[25] = target: MAP kinase p38 (Homo sapiens) (UniProt O15264+Q15759+Q16539+P53778); assay: Inhibition of H2O2-induced p38 phosphorylation in HUVEC pretreated for 24 hrs followed by H2O2-stimulation after 2 hrs by western blot analysis
HUVEC [26] = assay: Cytoprotective activity against H2O2-induced cell injury in HUVEC assessed as inhibition of apoptosis by measuring early apoptotic cells at 1 uM pretreated for 24 hrs followed by H2O2-stimulation after 2 hrs by Annexin-V-APC/7AAD staining based flow cytometry (reference value: 34.96%); format: functional, Homo sapiens; design: scale not given: the % may be the effect or the level left
HUVEC [27] = assay: Cytoprotective activity against H2O2-induced cell injury in HUVEC assessed as inhibition of apoptosis by measuring viable cells at 0.1 uM pretreated for 24 hrs followed by H2O2-stimulation after 2 hrs by Annexin-V-APC/7AAD staining based flow cytometry (reference value: 53.8%); format: functional, Homo sapiens
HUVEC [28] = assay: Cytoprotective activity against H2O2-induced cell injury in HUVEC assessed as inhibition of apoptosis by measuring viable cells at 1 uM pretreated for 24 hrs followed by H2O2-stimulation after 2 hrs by Annexin-V-APC/7AAD staining based flow cytometry (reference value: 53.8%); format: functional, Homo sapiens
HUVEC [29] = assay: Effect on total p38 MAPK protein level in HUVEC at 0.1 to 10 uM pretreated for 24 hrs followed by H2O2-stimulation for 2 hrs by western blot analysis; format: cell-based; details: human
HUVEC [30] = assay: Cytoprotective activity against H2O2-induced cell injury in HUVEC assessed as inhibition of apoptosis by measuring necrotic cells at 1 uM pretreated for 24 hrs followed by H2O2-stimulation after 2 hrs by Annexin-V-APC/7AAD staining based flow cytometry (reference value: 0.45%); format: functional, Homo sapiens; design: scale not given: the % may be the effect or the level left
HUVEC [31] = assay: Cytoprotective activity against H2O2-induced cell injury in HUVEC assessed as inhibition of apoptosis by measuring early apoptotic cells at 0.1 uM pretreated for 24 hrs followed by H2O2-stimulation after 2 hrs by Annexin-V-APC/7AAD staining based flow cytometry (reference value: 34.96%); format: functional, Homo sapiens; design: scale not given: the % may be the effect or the level left
HUVEC [32] = assay: Cytoprotective activity against H2O2-induced cell injury in HUVEC assessed as level of reactive oxygen species by measuring fluorescence intensity at 0.1 to 10 uM pretreated for 24 hrs followed by H2O2-stimulation after 2 hrs by DCFH-DA staining based fluorescence assay (reference value: 3.3); format: functional, Homo sapiens

Sequence of Mitogen-activated protein kinase; ERK1/ERK2 (Homo sapiens) (P27361 whole entry, looked up): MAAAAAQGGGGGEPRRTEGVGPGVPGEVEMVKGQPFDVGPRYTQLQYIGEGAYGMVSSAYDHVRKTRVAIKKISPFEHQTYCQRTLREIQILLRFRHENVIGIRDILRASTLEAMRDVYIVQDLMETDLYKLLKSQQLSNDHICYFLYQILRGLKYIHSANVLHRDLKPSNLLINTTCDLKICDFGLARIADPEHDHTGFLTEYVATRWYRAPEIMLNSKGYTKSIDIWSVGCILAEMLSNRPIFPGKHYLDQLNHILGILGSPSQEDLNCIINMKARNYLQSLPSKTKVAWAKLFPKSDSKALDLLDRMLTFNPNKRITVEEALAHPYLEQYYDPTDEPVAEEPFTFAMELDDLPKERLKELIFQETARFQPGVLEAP
Sequence of Mitogen-activated protein kinase; ERK1/ERK2 (Homo sapiens) (P28482 whole entry, looked up): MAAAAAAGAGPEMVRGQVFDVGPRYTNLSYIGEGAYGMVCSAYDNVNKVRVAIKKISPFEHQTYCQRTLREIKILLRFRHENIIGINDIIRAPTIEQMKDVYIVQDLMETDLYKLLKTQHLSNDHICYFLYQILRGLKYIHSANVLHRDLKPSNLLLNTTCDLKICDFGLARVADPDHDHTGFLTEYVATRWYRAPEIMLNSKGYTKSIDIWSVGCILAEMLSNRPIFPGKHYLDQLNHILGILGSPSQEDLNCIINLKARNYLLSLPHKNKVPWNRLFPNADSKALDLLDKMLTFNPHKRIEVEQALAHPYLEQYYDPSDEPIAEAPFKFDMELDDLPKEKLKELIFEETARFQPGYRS

SMILES: C=C[C@]1(C)CC[C@@H](C(=C)COC(=O)/C=C/C(=O)OCC(=C)[C@@H]2CC[C@@](C)(C=C)[C@H](C(=C)C)C2)C[C@H]1C(=C)C
- Activity (HUVEC [1]): 12.82%
- Activity (HUVEC [2]): Non-Toxic
- Activity (HUVEC [3]): Dose-dependent effect
- Activity (HUVEC [4]): 12.71%
- viability at 1 µM (HUVEC [5]): 85.5%
- viability at 0.1 µM (HUVEC [6]): 76.7%
- Activity (HUVEC [7]): 7.92%
- Activity (HUVEC [8]): 10.22%
- inhibition [9]: Dose-dependent effect
- Activity (HUVEC [10]): Dose-dependent effect
- EC50 (HUVEC [10]): 220 nM
- Activity (HUVEC [11]): > 90%
- Activity (HUVEC [12]): Non-Toxic
- Activity (HUVEC [13]): Dose-dependent effect
- viability at 0.01 µM (HUVEC [14]): 65.5%
- Activity (HUVEC [15]): 71.78%
- Activity (HUVEC [16]): Dose-dependent effect
- Activity (HUVEC [17]): 2.69%
- Activity (HUVEC [18]): Dose-dependent effect
- inhibition [19]: Dose-dependent effect
- Activity (HUVEC [20]): Dose-dependent effect
- Activity (HUVEC [21]): 0.3%
- Activity (HUVEC [22]): Dose-dependent effect
- viability at 10 µM (HUVEC [23]): 97%
- Activity (HUVEC [24]): Active
- inhibition [25]: Dose-dependent effect
- Activity (HUVEC [26]): 23.59%
- Activity (HUVEC [27]): 58.55%
- Activity (HUVEC [28]): 68.31%
- Activity (HUVEC [29]): Non-Toxic
- Activity (HUVEC [30]): 0.18%
- Activity (HUVEC [31]): 30.92%
- Flu intensity (HUVEC [32]): 1.16 - 2.4
